The sample as a whole holds a higher share of hits than the screen did.
BB579 growth dn: chemicals that inhibit yeast BB579 growth in restrictive medium (lifespan-shortening candidates); S. cerevisiae BB579 growth, OD615, 48 h; inhibition, % at 10 µM; 140,000 compounds, 0.51% hits; AID 804;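 active = inhibition above a set limit, 3 SD over the mean compound inhibition, cut at about 44% in these data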
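System: Saccharomyces cerevisiae DeaD strain BB579, replicative lifespan model yeast. Buffer or medium: restrictive glucose-based CSMM-D medium. Doses: one dose, 10 µM compound with 0.25% DMSO. Timing: 4 h preincubation and 48 h exposure at 30 °C. Detection: turbidity as optical density at 615 nm. Benchmarks: amphotericin B 10 µg/mL, positive.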
Yeast lifespan up: extends the lifespan of yeast; S. cerevisiae growth with nicotinamide, OD615; deaD strain in restrictive glucose medium; inhibition of the nicotinamide effect, % at 10 µM; 130,000 compounds, 0.68% hits; AID 775;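 active = inhibition above a set limit, placed 3 SD over the median of all compounds, cut at about 26% in these data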;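 note: 0% = nicotinamide-treated wells and 100% = cells grown without nicotinamide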
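assay system = DeaD-strain S. cerevisiae | buffer or medium = restrictive glucose medium | reagent = 1.5 mM nicotinamide | compound = 10 µM single point, 0.25% DMSO | incubation = 48 h compound exposure at 30 °C, humidified | signal = OD615 measurement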
PostGolgi yeast: growth inhibition of a yeast mutant, post-Golgi transport screen | 98,000 compounds, 0.9% hits | inhibition, % at 10 µM | post-Golgi transport phenotypic cell assay;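 note: yeast cells grown in 1536-well plates; yeast grown about 18 h at 30C before absorbance read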
PostGolgi ctrl: inhibits growth of the yeast control strain; efflux-deficient yeast background strain, growth absorbance A615, 16 h; inhibition, % at 10 µM; 98,000 compounds, 5% hits; AID 738
Active calls of the source: *; . = no result given. Cut-off read from the data, not from the text of the source, unless noted: active = inhibition above about 30%; inactive = the rest.

SMILES	BB579 growth dn	Yeast lifespan up	PostGolgi yeast	PostGolgi ctrl
Cc1ccc(NC(=S)N/N=C/c2ccc([N+](=O)[O-])s2)cc1	-32	-3	.	.
CCc1nnc(NC(=O)c2ccc(COc3ccccc3)o2)s1	-98	-15	-8	53*
CCC(=O)c1ccc(OCC(O)CN(CCc2ccccc2)Cc2ccccc2)cc1 (configuration not stated)	-36	-11	6	52*
COc1ccc(-c2nc(N)ncc2-c2csc(C)n2)c(O)c1	9	-2	-5	4
COc1cc(C(=O)N2CCC(O)(c3ccccc3)CC2)cc(OC)c1OC	-13	-20	-3	9
Cc1ccc(-n2c(Cl)c(Cl)nc(Cl)c2=O)cc1	100*	-9	.	.
COC(=O)c1ccc(CSc2nc3ccccc3c(=O)n2Cc2ccco2)o1	-18	-5	-7	34*
COc1ccc(NC2c3ccccc3C(=O)N2c2ccccn2)cc1Cl (configuration not stated)	11	5	7	47*
COC(=O)c1nc2cc(C)ccn2c1F	-2	-7	-14	49*
CCOC(=O)Nc1cccc2ccccc12	-19	-9	1	4
Cc1cc(S(=O)(=O)Nc2ccc3ccccc3c2)c(C)s1	23	-7	-11	78*
CC1=C(C(=O)Nc2ccccc2C)C(c2ccc(C)o2)N2C(=O)CSC2=N1 (configuration not stated)	-2	-22	3	-3
CSc1nc2nccc(-c3ccc(-c4ccccc4)cc3)n2n1	-18	-10	6	0
COc1ccc(CC2(C)OC(c3ccc(Cl)cc3)=NN2C(C)=O)cc1 (configuration not stated)	11	7	.	.
CCNC(=O)CCS(=O)(=O)c1ccc2ccccc2c1	-19	.	.	.
COc1ccc(NC(=O)COC(=O)c2c3c(nc4ccccc24)CCCC3)cc1	-45	-13	0	34*
Cc1ccccc1CNC(=O)c1ccccc1	-12	-3	6	-2
COC(=O)C1=C(C)N(C)C(C)=C(C(=O)OC)C1c1ccc(F)c(Br)c1	-24	-5	9	53*
COc1ccc(C(=O)CC(Nc2ccc([N+](=O)[O-])cc2)c2ccc(Cl)cc2)cc1 (configuration not stated)	-44	-7	-9	15
Cc1ccc(Cl)cc1N1CCN(C(CC(C)C)c2nnnn2CC2CCCO2)CC1 (configuration not stated)	0	-8	-3	6
CCC1CC2CC(NC(C)=O)C1C2 (configuration not stated)	-14	-7	0	33*
Cc1ccc(SCCNC(=O)c2ccc(C)c(S(=O)(=O)Nc3cccc(C)c3)c2)cc1	-7	0	-10	25
CCOc1ccc(NC(=S)NCCCn2ccnc2)cc1	-11	6	.	.
O=C(O)c1nn(-c2ccccc2)ccc1=O	34	-22	4	0
O=C1CC(N(Cc2ccco2)C(=O)Nc2ccc(F)cc2)C(=O)N1c1ccc(F)cc1 (configuration not stated)	-60	-9	-14	7
SMILES	BB579 growth dn	Yeast lifespan up	PostGolgi yeast	PostGolgi ctrl
Cc1ccc(N2CCN(C(=O)c3ccccc3Br)CC2)c(C)c1	-56	-8	1	37*
COc1cc(NC(=S)N2CCN(C(=O)C3CCCO3)CC2)c(OC)cc1Cl (configuration not stated)	-20	-2	.	.
CC(C)(C)C(=O)/C(=C/c1cccc([N+](=O)[O-])c1)n1cncn1	4	56*	.	.
O=C(c1ccccc1)c1ccc(CN2C(=O)c3ccccc3C2=O)o1	-20	-21	1	23
C=CCn1c(C)cc(C(=O)CSc2nc3ccccc3o2)c1C	-47	1	-14	52*
O=C(c1cnccn1)N1CCN(S(=O)(=O)c2ccc3ccccc3c2)CC1	7	-2	15	-4
CC(C)CC(c1nnnn1Cc1ccco1)N1CCN(c2cccc(Cl)c2)CC1 (configuration not stated)	-22	-5	-8	40*
CC(C)CC(c1nnnn1C1CCCCC1)N1CCN(c2ncccn2)CC1 (configuration not stated)	-8	-4	53*	84*
O=C(Cc1cccs1)Nc1cccnc1	-27	1	6	-4
CN(C)c1nccc(N(Cc2ccccc2)Cc2ccccc2)c1C#N	-46	8	0	30*
O=C(Oc1coc(CSc2ncccn2)cc1=O)c1ccc(Br)o1	-6	38*	.	.
COc1ccc2nc(NC(=O)c3cccc(OCc4c(C)noc4C)c3)sc2c1	-24	17	18	33*
